Publication PMC8652384 (Experimental and Therapeutic Medicine, 2021)
Like-named read-outs stand apart in the source and are kept apart here. Blank lines part the entries; values can stand above or below the compound they belong to. Residues, ends and D or L forms follow the SMILES beside them. *: point of attachment. Cbz = O=C(OCc1ccccc1)*

Legend:
[1] = molecular target: T1, integrin α4 (Homo sapiens, UniProt P05556+P13612); experiment: Western blot analysis of integrin α4 protein; assay type: cell-based; settings: MG132 1 µM; 96 h; LAX7R, LAX53, LAX56, REH
[2] = tested on: primary ALL; settings: cited from earlier work
[3] = tested on: HUVECs; experiment: Endothelial tube formation assay; assay type: cell-based, human; settings: data not shown
Method in brief: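 HUVECs (4-6x10^4/well) pre-treated 30 min at 37°C with test compound (0, 5 or 25 µM) or a reference α4 antagonist (0 or 25 µM), then seeded on Matrigel-coated wells for 4-6 h at 37°C, 5% CO2. Three fields per well imaged by phase contrast (x100); nodes, segments, meshes and total area quantified by image analysis.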

[4] = cited from earlier work
[5] = molecular target: T1, integrin α4; settings: cited from earlier work
[6] = molecular target: VLA-4 (Homo sapiens, UniProt P05556+P13612); experiment: VLA-4 conformation activation assay; assay type: binding; settings: LAX7R and TXL3 cells; without 5 mM Mn2+
Method in brief: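 LAX7R or TXL3 cells, 1x10^6/ml in HEPES buffer pH 7.4 with 0.1% HSA, Ca2+ and Mg2+, incubated 30 min at 37°C with test compound (0-100 µM) or human VCAM-1 ([…]), 10% PE-HUTS-21, ±5 mM Mn2+. DAPI added during final 5 min. PE MFI read on viable cells by flow cytometry; isotype control gave nonspecific binding. Occupancy curves fitted by variable-slope sigmoidal model.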

Compound: CC(C)C[C@@H](C=O)NC(=O)[C@H](CC(C)C)NC(=O)[C@H](CC(C)C)NC(=O)OCc1ccccc1 [MG132] (Cbz-Leu-Leu-Leu-aldehyde)
restoration of α4 decreased by AVA4746 (25 µM) [1]: partially restored by MG132 in all cases apart from LAX56

Compound: CCCC[C@H](NC(=O)N[C@@H](CC(=O)O)c1ccc2c(c1)OCO2)C(=O)N(Cc1cccs1)Cc1cccs1 [TBC3486]
survival of mice with primary ALL [2]: prolonged the survival of the mice

Compound: natalizumab [NZM]
angiogenesis inhibition [3]: no statistical differences
progressive multifocal leukoencephalopathy ([4]; patients treated with NZM): progressive multifocal leukoencephalopathy can arise
patients with antibodies against natalizumab ([4]; patients with Crohn's disease): 7%
patients with antibodies against natalizumab ([4]; patients with MS): 11%
de-adhesion of B-ALL cells from VCAM-1 [5]: can cause the de-adhesion of B-ALL cells from VCAM-1

conformation changes corresponding to VLA-4 activation [6]: little conformation changes
Compound: vascular cell adhesion molecule-1 [VCAM-1]
